Many of the other results were omitted from the sample, so hits are more common in it than they were.
INS promoter act: TRM-6 insulin promoter activation. TRM-6 cells, insulin promoter eGFP reporter, imaging; plate-scaled: unstimulated 0, stimulated control 100. activation, % at 2 µM. 130,000 compounds, 0.81% hits;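 active means activation at 2 µM above a set limit, confirmed on inspection of the cell images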;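 further: share of cells whose green reporter signal exceeds an intensity cutoff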
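material = TRM-6 human fetal islet cells, insulin promoter–eGFP reporter | input = 1,000 TRM-6 cells seeded per well | benchmarks = stimulated versus unstimulated wells as plate controls | measured by = automated fluorescence imaging of paraformaldehyde-fixed, Hoechst-counterstained cells, green channel | schedule = compound exposure 48 h, 37 °C | reagent = tamoxifen at 0.75 µM added at seeding for reporter induction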
* marks the source's active call; other numbers are inactive results; + = active, no number.

SMILES	INS promoter act
O=C(NCCc1nc2ccccc2[nH]1)/C(=C/c1ccco1)NC(=O)c1ccc(Br)o1	9
CC(C)Cc1ccc(C(C)NC(=O)c2ccc(=O)[nH]c2)cc1 (configuration not stated)	350*
O=C(/C=C/c1ccco1)NC(=S)Nc1cc(C(F)(F)F)ccc1N1CCOCC1	211*
CN1C(=O)/C(=C/c2ccccc2OCc2ccccc2F)NC1=S	5
COC(=O)c1cc(C(=O)c2ccc(C(C)(C)C)cc2)c[nH]1	0
CC(=O)Nc1c(C(=O)c2ccccc2)oc2ccccc12	-71
CNc1nc(Oc2ccc(=O)n(C)n2)nc(N2CCOCC2)n1	7
CCc1ccc(NC(=O)N(CCN2CCOCC2)Cc2ccc3c(c2)CCCN3CC)cc1	-8
COC(=O)CCN(C(=O)c1ccc(C)c([N+](=O)[O-])c1)c1ccccn1	+
CCCc1cc(C(=O)NNC(=S)NC(C)c2ccccc2)cs1 (configuration not stated)	8
Cc1ccc(CNC(=O)C2CCN(S(=O)(=O)c3c(C)noc3C)CC2)cc1	76*
FC(F)(F)c1nnc(-c2ccccc2)nc1N1CCOCC1	0
COc1ccccc1N(CC(=O)NC(C)(C)C)S(=O)(=O)c1cccs1	10
Cc1ccc(OCC(O)CNC(=O)c2ccccc2C(=O)O)cc1 (configuration not stated)	3
COC(=O)Cn1c(C)nc2c(sc3nc(C)cc(C)c32)c1=O	5
Cc1ncc([N+](=O)[O-])n1CC(=O)NCc1ccccc1	-7
COc1cccc(/C(O)=C2/C(=O)C(=O)N(CCN3CCOCC3)C2c2cccnc2)c1 (configuration not stated)	531*
CCN(CC)c1nc2c(s1)C(=O)CC(C)(C)C2	-3
Cc1ccc(S(=O)(=O)N2CCN(C(=O)COc3ccc(NC(=O)c4ccco4)cc3)CC2)cc1	107
O=C(c1ccc(F)cc1)N1CCCCC(S(=O)(=O)c2ccccc2)C1=O (configuration not stated)	119
Cc1ccc(C)c2[nH]c(=O)c(C(c3nnnn3C(C)(C)C)N3CC=C(c4ccc(F)cc4)CC3)cc12 (configuration not stated)	4
Cc1ccc(S(=O)(=O)N2CCN(C(=O)CN3CCCCC3)C2C(C)C)cc1 (configuration not stated)	6
COc1ccc(Nc2nc(NC(C)(C)C)nc(N3CCCC3)n2)c(OC)c1	243
C=C(C)CN(CC)C(=O)CSc1nc(O)cc(=O)n1C1CCCC1	0
O=S(=O)(NCc1ccco1)N1CCOCC1	494*
SMILES	INS promoter act
CCN1CCN(c2nc(Nc3cccc(C)c3)nc(N)c2[N+](=O)[O-])CC1	8
O=C(CSc1ncccn1)NN=C1CCCCCC1	-67
CCN1CCc2c(sc(NC(=O)Nc3ccc(Cl)c(Cl)c3)c2C(N)=O)C1	208*
COc1cc(NS(=O)(=O)c2ccc(Nc3nc(-c4ccccc4)cs3)cc2)nc(OC)n1	-3
CN(C(=O)COC(=O)CNC(=O)c1ccc(Cl)cc1Cl)c1ccccc1	0
CCOc1ccc(C2N(c3cc(C)on3)C(=O)C3CCCN32)cc1OC (configuration not stated)	120*
CCN1CCCC1CNS(=O)(=O)c1ccc(C(=O)Nc2ccccc2)cc1 (configuration not stated)	500*
CCOC(=O)NC1(C(F)(F)F)NC(=O)N(c2ccc(F)cc2)C1=O (configuration not stated)	7
CCOc1ccc(NC(=O)c2sc(N3CCOCC3)nc2-c2ccccc2)cc1	-6
O=C1CCc2cc(S(=O)(=O)NC(Cc3ccccc3)C(=O)N3CCN(c4ccccn4)CC3)ccc2N1 (configuration not stated)	-7
Cc1cc(C)c(S(=O)(=O)NCC2CCC(C(=O)NCCCN3CCOCC3)CC2)c(C)c1 (configuration not stated)	4
Cc1cc(NC(=O)CN2CCOCC2)n(-c2nc3ccccc3s2)n1	-6
Cc1c(OCc2ccccc2)c(=O)ccn1Cc1ccc(F)cc1	2
CC(=O)Nc1ccccc1C(=O)C(=O)Nc1ccc(C(=O)NCC2CCCO2)cc1 (configuration not stated)	7
O=P(OC1CCCCC1)(OC1CCCCC1)C(O)c1ccccc1 (configuration not stated)	104*
CCc1cc(C(=O)N=Nc2c(O)[nH]c3c(Br)cc(Br)cc23)c2ccccc2n1	-7
Cc1cc(C)n(CC(O)Cn2c3ccc(Br)cc3c3cc(Br)ccc32)c(=O)n1 (configuration not stated)	77*
C=CCn1c2ccccc2c2nnc(SCCCn3c(=O)[nH]c4ccccc43)nc21	371
COc1ccc(CCC(=O)NNC(=S)Nc2cccc(C(C)=O)c2)cc1	129
COC(=O)C1=C(C)N(CCCC(=O)O)C(=O)NC1c1cccs1 (configuration not stated)	295*
CCCNC(=O)NC(=O)COC(=O)CNS(=O)(=O)/C=C/c1ccccc1	111
C=CCOc1ccc(C2C(C(=O)c3ccco3)=C(O)C(=O)N2Cc2cccnc2)cc1 (configuration not stated)	142
C=C(C)c1cccc(C(C)(C)NC(=O)Nc2ncccn2)c1	-3
COc1ccc(Nc2nc(C)cc(=O)[nH]2)cc1	0
CCOC(=O)c1c(NC(=O)CSc2nnnn2-c2ccc(OC)cc2)sc(C)c1C	-7
SMILES	INS promoter act
CCOC(=O)CNC(=O)CSc1nnc(-c2ccccc2)n1Cc1ccco1	-6
Cc1nn(-c2ccccc2)c(Cl)c1CN(C(=O)CCl)c1ccc(Cl)cc1	-100
CCOC(=O)N(NC(=O)C(O)(C(C)C)C(C)C)c1ccccc1	112*
COc1cc(NC(=O)c2ncn[nH]2)cc(OC)c1OC	-6
O=c1c2ccsc2ncn1Cc1ccccc1F	10
COc1ccc(CNC(=O)CN2C(=O)C3C4C=CC(C4)C3C2=O)cc1 (configuration not stated)	7
O=[N+]([O-])c1ccc(CN2CCN(c3ccc4ccccc4n3)CC2)cc1	-6
CCCN1C=CC(=C/C=C(\C#N)C(=O)OCC)C=C1	141*
Cc1cc(O)ccc1N=Cc1c(C(F)(F)F)[nH][nH]c1=O	-6
Cc1c(NC(=O)COC(=O)COc2ccc(Nc3ccccc3)cc2)c(=O)n(-c2ccccc2)n1C	133
FC(F)(F)c1cnc(Sc2nnc(-c3cccs3)n2CC2CCCO2)c(Cl)c1 (configuration not stated)	-8
O=C(O)C1C2C=CC3(CN(Cc4ccccn4)C(=O)C13)O2 (configuration not stated)	-7
O=C(CSc1nc2ccsc2c(=O)n1Cc1ccc(C(=O)O)cc1)NCC1CCCO1 (configuration not stated)	6
Cn1nc(C(=O)OCCN2C(=O)c3ccccc3C2=O)c2ccccc2c1=O	3
COc1ccc(Cl)cc1NC(=O)C(C)Sc1n[nH]c(N)n1 (configuration not stated)	9
CN=c1sc2ccccc2n1CC(O)COCc1ccco1 (configuration not stated)	-7
Cc1ccc(/C=C/C(=O)O)cc1S(=O)(=O)N(CCO)CCO	-7
Cc1ccc(Cn2nc(C)c(NC(=O)CCCn3nc(C)c([N+](=O)[O-])c3C)c2C)cc1	0
COc1ccc(-c2cc(C(F)(F)F)c(C#N)c(SCC(=O)Nc3ccc(C)cc3)n2)cc1	8
Cc1cc(NC(=O)c2ccc(Cl)cc2)no1	200
Cc1ccc(OCCn2c(=S)[nH]c3c(N)ncnc32)cc1	7
Cc1csc(NC(=O)C(NS(=O)(=O)c2ccc(Br)s2)c2ccccc2)n1 (configuration not stated)	0
CC(C)Oc1ccc(/C(O)=C2/C(=O)C(=O)N(CCN3CCOCC3)C2c2ccccc2)cc1 (configuration not stated)	3
C=CCSc1nn2c(=O)c3ccccc3nc2s1	130*
CC1=C(C(=O)OCC2CCCO2)C(c2ccc(Cl)cc2)NC(=O)N1 (configuration not stated)	-9
SMILES	INS promoter act
O=C1C2C3C=CC(C2C(=O)N1CCCO)C1C2C(=O)N(CCCO)C(=O)C2C31 (configuration not stated)	-3
CCOC(=O)c1c(NC(=S)Nc2ccc(Cl)cc2)sc(C)c1C	-5
CCNC(=S)N(CCc1c(C)[nH]c2ccccc12)Cc1cc(OC)c(OC)c(OC)c1	-10
N#C/C(=C\c1sc(N2CCOCC2)nc1-c1ccccc1)C(=O)Nc1cccc2ccccc12	223*
COc1cc(/C=C(\C#N)c2nc3ccccc3n2C)cc(OC)c1O	479*
COc1ccc(CN2C(=O)c3cccnc3C2Nc2cc(Cl)c(OC)cc2OC)cc1 (configuration not stated)	136*
CCOc1ccc(NC(=O)CCn2cccc2)cc1	-73
N#Cc1cccc(NC(=S)Nc2ccccc2)c1	-6
